The values below come from ChEMBL document CHEMBL3632581, “Dimers of Melampomagnolide B Exhibit Potent Anticancer Activity against Hematological and Solid Tumor Cells” (J Med Chem, 2015).

A word on the EC50: it is the concentration at which the effect is half-maximal. The low end stands for higher potency in that assay, the high end for lower potency in that assay.

A value given as a limit tells only on which side of the number the result lay.

The nature of assay [1]: Antileukemic activity against human M9-ENL1 cells after 24 hrs by annexin V/7-AAD staining-based flow cytometric analysis. It counts as functional, cell-based. Put shortly:
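M9-ENL1 cells in alpha-MEM with 5% human plasma, 20% FBS, SCF, IL-3, IL-7 and FLT3. Drug came from a DMSO stock diluted in PBS (≤0.5% DMSO final), for 24 h over 0.5-10 μM. Cells negative for both annexin V and 7-AAD were taken as non-apoptotic and normalized to vehicle. EC50 read from dose-response curves, triplicate.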
For orientation: Flow cytometry measures light scatter and fluorescence of single cells or particles in a stream.

The nature of assay [2]: Antileukemic activity against human AML01 cells after 24 hrs by annexin V/7-AAD staining-based flow cytometric analysis. It counts as functional, cell-based. Put shortly: (§1)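 Primary AML specimens from consenting donors, isolated by Ficoll-Paque gradient and sometimes cryopreserved. Cells were held 1 h in serum-free IMDM with 20% BIT 9500, LDL and β-mercaptoethanol before drug (DMSO stock diluted in PBS, ≤0.5% DMSO final). Exposure was 24 h over 0.5-10 μM. Annexin V/7-AAD double-negative cells, normalized to vehicle, gave the EC50. Run in triplicate.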

The nature of assay [3]: Antileukemic activity against human AML02 cells after 24 hrs by annexin V/7-AAD staining-based flow cytometric analysis. It counts as functional, cell-based. In a few lines:
as §1

The nature of assay [4]: Antileukemic activity against human AML05 cells after 24 hrs by annexin V/7-AAD staining-based flow cytometric analysis. It counts as functional, cell-based. Put shortly: as §1
A short description of assay [5]: Potency index, ratio of parthenolide EC50 to compound EC50 for human M9-ENL1 cells. Type of assay: functional.
Assay [6] is described as follows: Antileukemic activity against human AML03 cells after 24 hrs by annexin V/7-AAD staining-based flow cytometric analysis. Type of assay: functional, cell-based. Put shortly: as §1
A short description of assay [7]: Antileukemic activity against human AML04 cells after 24 hrs by annexin V/7-AAD staining-based flow cytometric analysis. Type of assay: functional, cell-based. Put shortly: as §1
The nature of assay [8]: Cytotoxicity against hematopoietic progenitor cells isolated from human umbilical cord blood by annexin V staining-based flow cytometric analysis. It counts as cell-based. Put shortly:
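Cord-blood mononuclear cells from Ficoll-Paque were plated in serum-free medium, with drug from a DMSO stock (≤0.5% DMSO final). Cells were stained for CD34, CD45 and annexin V. The non-apoptotic fraction (annexin V-negative within the CD34+CD45dim compartment) was normalized to vehicle, and EC50 was fitted where possible. Triplicate.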

As for `C=C1C(=O)O[C@H]2[C@H]1CC/C(COC(=O)NCCCNC(=O)OC/C1=C/CC[C@@]3(C)O[C@H]3[C@H]3OC(=O)C(=C)[C@@H]3CC1)=C\CC[C@@]1(C)O[C@@H]21`, the 50% effective concentration (EC50) in assay [1] stood at 1000 nM; in assay [2], 2600 nM; in assay [3] it was 2300 nM; in assay [4], 3700 nM. Also, the “Ratio EC50” value in assay [5] was found to be 2.

As for `C=C1C(=O)O[C@H]2[C@H]1CC/C(COC(=O)NCCCCCCNC(=O)OC/C1=C/CC[C@@]3(C)O[C@H]3[C@H]3OC(=O)C(=C)[C@@H]3CC1)=C\CC[C@@]1(C)O[C@@H]21`, the EC50 in assay [1] was 1500 nM; in assay [2], 1600 nM; in assay [3], 1200 nM; in assay [6], 3500 nM; in assay [7], 3700 nM; in assay [4], 1700 nM. Further, the EC50 in assay [8] was above 10000 nM. Moreover, the “Ratio EC50” value in assay [5] was 2.

In the case of `C=C1C(=O)O[C@H]2[C@H]1CC/C(COC(=O)NCCCCCCCNC(=O)OC/C1=C/CC[C@@]3(C)O[C@H]3[C@H]3OC(=O)C(=C)[C@@H]3CC1)=C\CC[C@@]1(C)O[C@@H]21`, the EC50 worked out at 1100 nM in assay [1]; 1700 nM in assay [2]; 1300 nM in assay [3]; 5700 nM in assay [6]; 3600 nM in assay [7]; 2400 nM in assay [4]. In assay [8], this compound yielded an EC50 above 10000 nM. In addition, the “Ratio EC50” value in assay [5] was 2.

As for `C=C1C(=O)O[C@H]2[C@H]1CC/C(COC(=O)NCCCCCCCCCNC(=O)OC/C1=C/CC[C@@]3(C)O[C@H]3[C@H]3OC(=O)C(=C)[C@@H]3CC1)=C\CC[C@@]1(C)O[C@@H]21`, the EC50 in assay [1] was found to be 2000 nM; in assay [2], 1900 nM; in assay [3] it was 1500 nM; in assay [6], 2400 nM; in assay [7], 3700 nM; in assay [4] it was 3200 nM. For the same compound, the EC50 in assay [8] was above 10000 nM. Besides, in assay [5], the “Ratio EC50” value amounted to 2.

Regarding `C=C1C(=O)O[C@H]2[C@H]1CC/C(COC(=O)NCCCCCCCCCCNC(=O)OC/C1=C/CC[C@@]3(C)O[C@H]3[C@H]3OC(=O)C(=C)[C@@H]3CC1)=C\CC[C@@]1(C)O[C@@H]21`, the EC50 in assay [1] was 2900 nM; in assay [2] it was 2300 nM; in assay [3], 2000 nM; in assay [6] it was 2900 nM; in assay [7], 4200 nM; in assay [4], 3300 nM. The compound further had an EC50 in assay [8] above 10000 nM. In addition, in assay [5], the “Ratio EC50” value stood at 2.

As to `C=C1C(=O)O[C@H]2[C@H]1CC/C(COC(=O)OCCCCOC(=O)OC/C1=C/CC[C@@]3(C)O[C@H]3[C@H]3OC(=O)C(=C)[C@@H]3CC1)=C\CC[C@@]1(C)O[C@@H]21`, the EC50 stood at 1200 nM in assay [1]; 930 nM in assay [2]; 860 nM in assay [6]; 2700 nM in assay [7]; 2700 nM in assay [4]. In assay [5], the “Ratio EC50” value came out at 2.

On to `C=C1C(=O)O[C@H]2[C@H]1CC/C(COC(=O)OCCCCCOC(=O)OC/C1=C/CC[C@@]3(C)O[C@H]3[C@H]3OC(=O)C(=C)[C@@H]3CC1)=C\CC[C@@]1(C)O[C@@H]21`, for which the EC50 came to 2400 nM in assay [1], 2200 nM in assay [3], 1400 nM in assay [6] and 2100 nM in assay [4]. Besides, the “Ratio EC50” value in assay [5] is reported as 2.

`C=C1C(=O)O[C@H]2[C@H]1CC/C(COC(=O)OC/C1=C/CC[C@@]3(C)O[C@H]3[C@H]3OC(=O)C(=C)[C@@H]3CC1)=C\CC[C@@]1(C)O[C@@H]21`: the EC50 in assay [1] was determined as 540 nM; in assay [2], 1600 nM. In addition, the “Ratio EC50” value in assay [5] is listed as 2.

With `C=C1C(=O)O[C@@H]2C3O[C@]3(C)CC/C=C(\C)CC[C@@H]12` (some centres not stated), the EC50 came out at 6000 nM in assay [1]; 16000 nM in assay [2]; 2500 nM in assay [3]; 4700 nM in assay [6]; 8000 nM in assay [7]; 7000 nM in assay [4].
